Experimental data reported in ChEMBL document CHEMBL5230178, “6-Bromoindirubin-3'-oxime derivatives are highly active colistin adjuvants against Klebsiella pneumoniae” (RSC Med Chem, 2023).
The source made the active and inactive calls. The rule behind the calls is not given here.

Columns and labels:
Klebsiella pneumoniae [1] = assay: Potentiation of colistin-induced antibacterial activity against colistin resistant Klebsiella pneumoniae B9 assessed as colistin MIC at 5 uM incubated for 16 hrs by broth microdilution method; assay type: functional
Summary of the method: (§1)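 Bacteria grown 6 h in CAMHB, diluted to 5×10^5 CFU/mL. Fixed adjuvant concentration added from DMSO stock; an undosed aliquot gives the colistin MIC alone. Colistin serially two-fold diluted in the compound-dosed suspension. MIC taken at 90% growth inhibition versus untreated wells. Fold change is colistin MIC alone over MIC with adjuvant. Duplicate, repeated at least twice.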

Klebsiella pneumoniae [2] = assay: Antibacterial activity against Klebsiella pneumoniae B9 assessed as inhibition of bacterial growth incubated for 16 hrs by broth microdilution method; assay type: functional
Summary of the method: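 Broth microdilution in CAMHB. Six-hour culture diluted to 5×10^5 CFU/mL, compound added from DMSO stock, two-fold serial dilution. MIC is the lowest concentration giving 90% growth inhibition versus untreated wells. Run in duplicate, repeated at least twice.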

Klebsiella pneumoniae [3] = assay: Antibacterial activity against colistin resistant Klebsiella pneumoniae I2 assessed as inhibition of bacterial growth incubated for 16 hrs by broth microdilution method; assay type: functional, organism-based
Summary of the method: (§2)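 Bacteria grown 6 h in cation-adjusted Mueller Hinton broth (CAMHB), subcultured to 5×10^5 CFU/mL. Compound added from DMSO stock and serially two-fold diluted in the culture. Incubated stationary at 37 °C for 16 h. MIC taken as the lowest concentration giving 90% growth inhibition versus untreated wells. Duplicate, repeated at least twice.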

Klebsiella pneumoniae [4] = assay: Antibacterial activity against colistin resistant Klebsiella pneumoniae C3 assessed as inhibition of bacterial growth incubated for 16 hrs by broth microdilution method; assay type: functional, organism-based; summary of the method: as §2
Klebsiella pneumoniae [5] = assay: Antibacterial activity against colistin resistant Klebsiella pneumoniae F9 assessed as inhibition of bacterial growth incubated for 16 hrs by broth microdilution method; assay type: functional, organism-based; summary of the method: as §2
Klebsiella pneumoniae [6] = assay: Antibacterial activity against colistin resistant Klebsiella pneumoniae F2210291 harbouring mcr-1 gene assessed as inhibition of bacterial growth incubated for 16 hrs by broth microdilution method; assay type: functional, organism-based; summary of the method: as §2
Acinetobacter baumannii [7] = assay: Antimicrobial activity against colistin resistant Acinetobacter baumannii 3941 assessed as inhibition of microbial growth incubated for 16 hrs by broth microdilution method; assay type: functional, organism-based; summary of the method: as §2
Escherichia coli [8] = assay: Antimicrobial activity against colistin resistant Escherichia coli 25922 harbouring mcr-1 gene assessed as inhibition of microbial growth incubated for 16 hrs by broth microdilution method; assay type: functional, organism-based; summary of the method: as §2
Pseudomonas aeruginosa [9] = assay: Antimicrobial activity against colistin resistant Pseudomonas aeruginosa TRPA 162 assessed as inhibition of microbial growth incubated for 16 hrs by broth microdilution method; assay type: functional, organism-based; summary of the method: as §2
Klebsiella pneumoniae [10] = assay: Potentiation of colistin-induced antibacterial activity against colistin-resistant Klebsiella pneumoniae B9 assessed as fold change in colistin MIC at 5 uM incubated for 16 hrs by broth microdilution method; assay type: functional; summary of the method: as §1
Klebsiella pneumoniae [11] = assay: Potentiation of colistin-induced antibacterial activity against colistin-resistant Klebsiella pneumoniae B9 assessed as fold change in colistin MIC at 3 uM incubated for 16 hrs by broth microdilution method; assay type: functional; summary of the method: as §1
Klebsiella pneumoniae [12] = assay: Potentiation of colistin-induced antibacterial activity against colistin-resistant Klebsiella pneumoniae B9 assessed as colistin MIC at 3 uM incubated for 16 hrs by broth microdilution method; assay type: functional; summary of the method: as §1
Klebsiella pneumoniae [13] = assay: Potentiation of colistin-induced antibacterial activity against colistin-resistant Klebsiella pneumoniae B9 assessed as colistin MIC at 1 uM incubated for 16 hrs by broth microdilution method; assay type: functional; summary of the method: as §1
Klebsiella pneumoniae [14] = assay: Potentiation of colistin-induced antibacterial activity against colistin resistant Klebsiella pneumoniae I2 assessed as colistin MIC at 5 uM incubated for 16 hrs by broth microdilution method; assay type: functional; summary of the method: as §1
Klebsiella pneumoniae [15] = assay: Potentiation of colistin-induced antibacterial activity against colistin resistant Klebsiella pneumoniae F2210291 harbouring mcr-1 gene assessed as colistin MIC at 5 uM incubated for 16 hrs by broth microdilution method; assay type: functional; summary of the method: as §1
Escherichia coli [16] = assay: Potentiation of colistin-induced antimicrobial activity against colistin resistant Escherichia coli 25922 harbouring mcr-1 gene assessed as colistin MIC at 5 uM incubated for 16 hrs by broth microdilution method; assay type: functional; summary of the method: as §1
Klebsiella pneumoniae [17] = assay: Potentiation of colistin-induced antibacterial activity against colistin resistant Klebsiella pneumoniae C3 assessed as colistin MIC at 5 uM incubated for 16 hrs by broth microdilution method; assay type: functional; summary of the method: as §1
Klebsiella pneumoniae [18] = assay: Potentiation of colistin-induced antibacterial activity against colistin resistant Klebsiella pneumoniae F9 assessed as colistin MIC at 5 uM incubated for 16 hrs by broth microdilution method; assay type: functional; summary of the method: as §1
Pseudomonas aeruginosa [19] = assay: Potentiation of colistin-induced antimicrobial activity against colistin-resistant Pseudomonas aeruginosa TRPA 162 assessed as colistin MIC at 5 uM incubated for 16 hrs by broth microdilution method; assay type: functional; summary of the method: as §1
Acinetobacter baumannii [20] = assay: Potentiation of colistin-induced antimicrobial activity against colistin resistant Acinetobacter baumannii 3941 assessed as assessed as colistin MIC at 5 uM incubated for 16 hrs by broth microdilution method; assay type: functional; summary of the method: as §1
Klebsiella pneumoniae [21] = assay: Potentiation of colistin-induced antibacterial activity against colistin-resistant Klebsiella pneumoniae B9 assessed as fold change in colistin MIC at 1 uM incubated for 16 hrs by broth microdilution method; assay type: functional; summary of the method: as §1

In the case of `O=C1Nc2cc(Br)ccc2/C1=C1/Nc2c(Cl)cc(Cl)cc2/C1=N\O`, the MIC (Klebsiella pneumoniae [1]) is reported as > 16 mg/L and the MIC (Klebsiella pneumoniae [2]) is reported as > 200 µM.

Compound COLISTIN has an MIC (Klebsiella pneumoniae [3]) of 512 mg/L, an MIC (Klebsiella pneumoniae [4]) of 128 mg/L and an MIC (Klebsiella pneumoniae [5]) of 256 mg/L. It also gave an MIC (Klebsiella pneumoniae [6]) of 16 mg/L, an MIC (Acinetobacter baumannii [7]) of 1020 mg/L and an MIC (Escherichia coli [8]) of 16 mg/L. It also gave an MIC (Pseudomonas aeruginosa [9]) of 1020 mg/L and an MIC (Klebsiella pneumoniae [2]) of 512 mg/L.

For `O=C1Nc2cc(Br)ccc2/C1=C1/Nc2c(cccc2C(F)(F)F)/C1=N\O`, the “fold change (FC)” value (Klebsiella pneumoniae [10]) was 256, the “fold change (FC)” value (Klebsiella pneumoniae [11]) was 128 and the MIC (Klebsiella pneumoniae [12]) was 4 mg/L. For the same compound, the MIC (Klebsiella pneumoniae [1]) was 2 mg/L, the MIC (Klebsiella pneumoniae [13]) was 64 mg/L and the MIC (Klebsiella pneumoniae [2]) was > 200 µM.

`O=C1Nc2cc(Br)ccc2/C1=C1/Nc2c(Cl)cccc2/C1=N\O` was tested, and the MIC (Klebsiella pneumoniae [14]) was 4 mg/L, the MIC (Klebsiella pneumoniae [15]) was 2 mg/L and the MIC (Escherichia coli [16]) was 2 mg/L. The MIC (Klebsiella pneumoniae [17]) was 4 mg/L, the “fold change (FC)” value (Klebsiella pneumoniae [10]) was 512 and the MIC (Klebsiella pneumoniae [18]) was 4 mg/L. The “fold change (FC)” value (Klebsiella pneumoniae [11]) was 256, the Activity (Acinetobacter baumannii [7]) was “inactive” and the MIC (Klebsiella pneumoniae [12]) was 2 mg/L. The MIC (Pseudomonas aeruginosa [19]) was > 16 mg/L, the MIC (Acinetobacter baumannii [20]) was > 16 mg/L and the Activity (Escherichia coli [8]) was “inactive”. For the same compound, the Activity (Pseudomonas aeruginosa [9]) was “inactive”, the “fold change (FC)” value (Klebsiella pneumoniae [21]) was 16 and the MIC (Klebsiella pneumoniae [1]) was 1 mg/L. The MIC (Klebsiella pneumoniae [13]) was 32 mg/L and the MIC (Klebsiella pneumoniae [2]) was > 200 µM.

In the case of `O=C1Nc2ccccc2/C1=C1/Nc2ccccc2/C1=N\O`, the MIC (Klebsiella pneumoniae [1]) is reported as > 16 mg/L and the MIC (Klebsiella pneumoniae [2]) is reported as > 200 µM.

`O=C1Nc2cc(Br)ccc2/C1=C1/Nc2ccc(Cl)cc2/C1=N\O` was tested, and the “fold change (FC)” value (Klebsiella pneumoniae [10]) was 256, the “fold change (FC)” value (Klebsiella pneumoniae [11]) was 32 and the MIC (Klebsiella pneumoniae [12]) was 16 mg/L. For the same compound, the MIC (Klebsiella pneumoniae [1]) was 2 mg/L, the MIC (Klebsiella pneumoniae [13]) was > 64 mg/L and the MIC (Klebsiella pneumoniae [2]) was > 200 µM.

With `O=C1Nc2cc(Br)ccc2/C1=C1/Nc2cc(Br)ccc2/C1=N\O` the “fold change (FC)” value (Klebsiella pneumoniae [10]) was 64, the MIC (Klebsiella pneumoniae [1]) was 8 mg/L and the MIC (Klebsiella pneumoniae [2]) was > 200 µM.

In the case of `Cc1ccc2c(c1)C(=N\O)/C(=C1/C(=O)Nc3cc(Br)ccc31)N2`, the MIC (Klebsiella pneumoniae [1]) is reported as > 16 mg/L.

In the case of `O=C1Nc2cc(F)ccc2/C1=C1/Nc2ccccc2/C1=N\O`, the MIC (Klebsiella pneumoniae [1]) is reported as > 16 mg/L and the MIC (Klebsiella pneumoniae [2]) is reported as > 200 µM.

For `O=C1Nc2cc(Br)ccc2/C1=C1/Nc2ccc(C(F)(F)F)cc2/C1=N\O`, the “fold change (FC)” value (Klebsiella pneumoniae [10]) was 64, the MIC (Klebsiella pneumoniae [1]) was 8 mg/L and the MIC (Klebsiella pneumoniae [2]) was > 200 µM.

For `O=C1Nc2cc(Cl)ccc2/C1=C1/Nc2ccccc2/C1=N\O`, the “fold change (FC)” value (Klebsiella pneumoniae [10]) was 128, the MIC (Klebsiella pneumoniae [1]) was 4 mg/L and the MIC (Klebsiella pneumoniae [2]) was > 200 µM.

In the case of `O=C1Nc2cc(Br)ccc2/C1=C1/Nc2cc(Cl)c(Cl)cc2/C1=N\O`, the MIC (Klebsiella pneumoniae [1]) is reported as > 16 mg/L and the MIC (Klebsiella pneumoniae [2]) is reported as > 200 µM.

For `O=C1Nc2cc(Br)ccc2/C1=C1/Nc2cc(F)c(F)cc2/C1=N\O`, the “fold change (FC)” value (Klebsiella pneumoniae [10]) was 512, the “fold change (FC)” value (Klebsiella pneumoniae [11]) was 128 and the MIC (Klebsiella pneumoniae [12]) was 4 mg/L. The MIC (Klebsiella pneumoniae [1]) was 1 mg/L, the MIC (Klebsiella pneumoniae [13]) was > 64 mg/L and the MIC (Klebsiella pneumoniae [2]) was > 200 µM.

`O=C1Nc2c(Cl)cccc2/C1=C1/Nc2ccccc2/C1=N\O` was tested, and the MIC (Klebsiella pneumoniae [1]) was > 16 mg/L and the MIC (Klebsiella pneumoniae [2]) was > 200 µM.

`O=C1Nc2c(Br)cccc2/C1=C1/Nc2ccccc2/C1=N\O` was tested, and the MIC (Klebsiella pneumoniae [1]) was > 16 mg/L and the MIC (Klebsiella pneumoniae [2]) was > 200 µM.
